Test results from the array DNA melting data of Ke et al. (doi:10.1101/2024.01.08.574731).

Legend:
[1] = folding enthalpy; higher = less favourable; fluorescence melt of hairpins on a sequencing array, two-state fit; conditions: sodium 0.088 M
In short: (§1)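 Bootstrapped two-state fits yielded melting temperature and folding enthalpy for library hairpins. Cy3 fluorescence, with annealed Cy3 and quencher oligos, was imaged on a sequenced MiSeq flow cell in 50 mM Na-HEPES pH 8.0, 25 mM NaCl in 2.5 °C steps up to 60 °C, and normalised to pre-quench Cy3 and to control constructs. Four replicates were combined by inverse variance, and fitted temperatures were raised by 9.35 °C to match UV melts.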

[2] = melting temperature; fluorescence melt of hairpins on a sequencing array, two-state fit, raised by 9.35 °C to match UV melts; conditions: sodium 0.088 M
In short: as §1

| Sequence | folding enthalpy [1] [kcal/mol] | Tm [2] [°C] |
| --- | --- | --- |
| GTACGGGGAAACCCGTAC (((((((....))))))) | -41.9 | 67.3 |
| GTACGGGGAAACCCGTGC (.(((((....))))).) | -26.9 | 55.6 |
| GTACGTGGAAACACGTGC (.(((((....))))).) | -28 | 54.2 |
| GTACGTGGAAACATGTGC (.((.((....)).)).) | -24.4 | 36.5 |
| GTACTACGAAAGTACTAC (((.(((....))).))) | -17.8 | 38.6 |
| GTACTACGAAAGTATTAC (((.(((....))).))) | -23.5 | 32.8 |
| GTACTAGGAAACCAGTAC (((((.(....).))))) | -26.9 | 36 |
| GTACTAGGAAACTAGTAC (((((((....))))))) | -40.1 | 52.3 |
| GTACTCCGAAAGGAATAC (((.(((....))).))) | -26 | 37.7 |
| GTACTCCGAAAGGATTAC (((.(((....))).))) | -29.8 | 37.6 |
| GTACTCGAAAGAGGGTAC ((((((....)))..))) | -14.2 | 33.7 |
| GTACTCGGAAACGAGCAC ((.((((....)))).)) | -19.3 | 48.6 |
| GTACTCGGAAACGAGTAC (((((((....))))))) | -37.7 | 63 |
| GTACTCGGAAACGGGTAC ((((.((....)).)))) | -42.6 | 50.6 |
| GTACTGGAAACAGTAC ((((((....)))))) | -36 | 54.7 |
| GTACTGGGAAACTAGTAC (((((.(....).))))) | -36.8 | 42.2 |
| GTACTTCGAAAGAAATAC (((.(((....))).))) | -17.1 | 29.3 |
| GTACTTCGAAAGAATAC (((.(((....)))))) | -7.86 | 25.9 |
| GTACTTGAAAAAGTAC ((((((....)))))) | -32.7 | 48.6 |
| GTACTTGGAAACAGGTAC ((((.((....)).)))) | -32.4 | 40.1 |
| GTAGAACGAAAGTTTAC (((.(((....)))))) | -9.99 | 27.4 |
| GTAGAACGAAAGTTTTAC (((.(((....))).))) | -30.6 | 40.2 |
| GTAGAAGAAATTCTAC ((((((....)))))) | -26.5 | 39.4 |

| Sequence | folding enthalpy [1] [kcal/mol] | Tm [2] [°C] |
| --- | --- | --- |
| GTAGAATCGAAAGATTAC (((..(((....)))))) | -11 | 27.3 |
| GTAGACGAAAGTCTCTAC ((((((....)))..))) | -11.6 | 34.9 |
| GTAGACGGAAACGTCTAC (((((((....))))))) | -50.1 | 61.3 |
| GTAGACTCGAAAGAGTAC (((..(((....)))))) | -13.9 | 31.2 |
| GTAGAGCGAAAGCTGTAC (((.(((....))).))) | -25.2 | 50.9 |
| GTAGAGGCGAAAGCCTAC (((..(((....)))))) | -8.81 | 38 |
| GTAGATCGAAAGATATAC (((.(((....))).))) | -32.4 | 42.3 |
| GTAGATCGAAAGATTAC (((.(((....)))))) | -13.5 | 29.3 |
| GTAGATGCGAAAGCATAC (((..(((....)))))) | -11.9 | 31.1 |
| GTAGATGGAAACATCCAC ((.((((....)))).)) | -16.9 | 30.4 |
| GTAGATGGAAACATTTAC (((.(((....))).))) | -17.3 | 32.1 |
| GTAGATGGAAACGTCTAC (((((.(....).))))) | -31.3 | 43.6 |
| GTAGCAGGAAACTGCTAC (((((((....))))))) | -32.7 | 66.2 |
| GTAGCCGAAAGGCATAC ((((((....))).))) | -11.9 | 43.5 |
| GTAGCCGAAAGGCATTAC ((((((....)))..))) | -7.48 | 27 |
| GTAGCCGAAAGGCCATAC ((((((....)))..))) | -8.17 | 22.3 |
| GTAGCCGAAAGGCCTTAC ((((((....)))..))) | -9.41 | 33.5 |
| GTAGCCGAAAGGCGATAC ((((((....)))..))) | -9.43 | 41.3 |
| GTAGCCGAAAGGCTCTAC ((((((....)))..))) | -8.79 | 38.6 |
| GTAGCCGGAAACAGCTAC (((((.(....).))))) | -22.2 | 43.4 |
| GTAGCCGGAAACGGCCAC ((.((((....)))).)) | -10.2 | 39.5 |
| GTAGCCGGAAACGGTTGC (.(.(((....))).).) | -15.2 | 36.4 |
| GTAGCGAAAGCTAC (((((....))))) | -25.8 | 68.7 |

| Sequence | folding enthalpy [1] [kcal/mol] | Tm [2] [°C] |
| --- | --- | --- |
| GTAGCGCCGAAAGGCTAC (((..(((....)))))) | -12.4 | 36.3 |
| GTAGCGCGAAAGCGATAC (((.(((....))).))) | -24.1 | 68 |
| GTAGCGGGAAACCACTAC ((((.((....)).)))) | -34.1 | 42.2 |
| GTAGCTCGAAAGAGTAC (((.(((....)))))) | -18.3 | 36.2 |
| GTAGGACGAAAGTCATAC (((.(((....))).))) | -28.1 | 52.5 |
| GTAGGCCGAAAGGCGTAC (((.(((....))).))) | -26.5 | 62.4 |
| GTAGGCCGAAAGGCTAC (((.(((....)))))) | -15.1 | 50.6 |
| GTAGGCGAAAGCCCGTAC ((((((....)))..))) | -8.97 | 31.1 |
| GTAGGCGAAAGCCGCTAC ((((((....)))..))) | -8.76 | 43.4 |
| GTAGGCGAAAGCCTTTAC ((((((....)))..))) | -8.65 | 24.7 |
| GTAGGCGGAAACGCCCAC ((.((((....)))).)) | -10.2 | 41.1 |
| GTAGGGACGAAAGTCTAC (((..(((....)))))) | -12 | 30 |
| GTAGGGCCGAAAGGCTAC (((..(((....)))))) | -9.3 | 35 |
| GTAGGGGGAAACCCCCAC ((.((((....)))).)) | -12.6 | 43.5 |
| GTAGGGGGAAACCCCTGC (.(((((....))))).) | -21.9 | 53.2 |
| GTAGGGGGAAACTCCTGC (.(((.(....).))).) | -20 | 35.5 |
| GTAGTAACGAAAGTTTAC (((..(((....)))))) | -9.07 | 27.1 |
| GTAGTACGAAAGTAATAC (((.(((....))).))) | -28.9 | 43.2 |
| GTAGTCGAAAGACAATAC ((((((....)))..))) | -15.2 | 28.3 |
| GTAGTCGAAAGACCTTAC ((((((....)))..))) | -14.1 | 29.4 |
| GTAGTCGAAAGACGCTAC ((((((....)))..))) | -14.2 | 36.1 |
| GTAGTCGAAAGACGTTAC ((((((....)))..))) | -12.2 | 35 |
| GTAGTCGCGAAAGCGTAC (((..(((....)))))) | -8.28 | 32.9 |

| Sequence | folding enthalpy [1] [kcal/mol] | Tm [2] [°C] |
| --- | --- | --- |
| GTAGTCGGAAACGATTAC (((.(((....))).))) | -30.4 | 44.1 |
| GTAGTCGGAAACGATTGC (.(.(((....))).).) | -17.2 | 31.2 |
| GTAGTCGGAAACGGCTAC ((((.((....)).)))) | -43.1 | 54.6 |
| GTAGTGCGAAAGCAGTAC (((.(((....))).))) | -31.2 | 58.2 |
| GTAGTGTCGAAAGACTAC (((..(((....)))))) | -15.1 | 33.3 |
| GTAGTTGCGAAAGCATAC (((..(((....)))))) | -10.9 | 31.1 |
| GTAGTTGGAAACAGTTAC (((..((....))..))) | -9.43 | 28.7 |
| GTAGTTGGAAACGACTAC (((((.(....).))))) | -26.4 | 45.8 |
| GTATAACGAAAGTTTTAC (((.(((....))).))) | -20.8 | 34.7 |
| GTATAATCGAAAGATTAC (((..(((....)))))) | -10.9 | 30 |
| GTATACCGAAAGGTTAC (((.(((....)))))) | -17.4 | 40.1 |
| GTATACGAAAGTAACTAC ((((((....)))..))) | -19.9 | 26.4 |
| GTATACGAAAGTAATAC ((((((....))).))) | -19.2 | 35.5 |
| GTATACGAAAGTATATAC ((((((....)))..))) | -14.4 | 34.7 |
| GTATACGAAAGTATTAC ((((((....))).))) | -13.9 | 32.8 |
| GTATACGGAAACGCATAC ((((.((....)).)))) | -28.2 | 37.3 |
| GTATACGGAAACGTACAC ((.((((....)))).)) | -18.6 | 32.4 |
| GTATACGGAAACGTGTAC (((.(((....))).))) | -35.3 | 46.3 |
| GTATAGGGAAACCCATAC ((((.((....)).)))) | -16.1 | 31.8 |
| GTATAGGGAAACCTATGC (.(((((....))))).) | -22.2 | 38 |
| GTATATGGAAACATATAC (((((((....))))))) | -42 | 47.9 |
| GTATCCGAAAGGACTTAC ((((((....)))..))) | -11.4 | 28.6 |
